Calls of active or inactive are those of the source. The calls are words filed in the database; no cut-off is given here.

Assay [1] deals with MCF7. The assay is described as follows: Decrease in endogenous sphingosine level in human MCF7 cells at >2.5 uM after 24 hrs. Type of assay: functional, cell-based. The method, boiled down: (§1)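 MCF7 cells grown in RPMI 1640 with 10% FCS at 37 °C, 5% CO2. Seeded at ~50% density (1×10^6 cells), treated 24 h later with compounds in ethanol (0.1% final); controls got ethanol only. Cells washed in cold PBS and lipids extracted. Cer species and Sph quantified by HPLC-MS/MS (MRM, positive ion) against internal standards and calibration curves. Values given as pmol/nmol phospholipid and compared with ethanol controls.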

The subject of assay [2] is MCF7. Description: Decrease in endogenous C16-ceramide level in human MCF7 cells at 10 uM after 24 hrs. Type of assay: functional. Further details: scale not given: the % may be the effect or the level left. The method, boiled down: as §1
The test system of assay [3] is MCF7. The assay is described as follows: Decrease in endogenous sphingosine level in human MCF7 cells upto 5 uM after 24 hrs. The assay is classed as functional, cell-based. The method, boiled down: as §1
The subject of assay [4] is MCF7. Description: Decrease in endogenous C24:1-ceramide level in human MCF7 cells at 10 uM. Further details: scale not given: the % may be the effect or the level left.
The test system of assay [5] is MCF7. The assay is described as follows: Decrease in endogenous sphingosine level in human MCF7 cells upto 50 uM after 24 hrs. The assay is classed as functional, cell-based. The method, boiled down:
as §1

Assay [6] deals with MCF7. Description: Decrease in endogenous C24-ceramide level in human MCF7 cells upto 5 uM after 24 hrs. The assay is classed as functional, cell-based. The method, boiled down:
as §1

In assay [7] the test system is MCF7. The assay is described as follows: Increase in endogenous ceramide level in human MCF7 cells at >25 uM after 24 hrs. Type of assay: functional, cell-based. The procedure, abridged:
(§2)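 MCF7 cells grown in RPMI 1640 with 10% FCS at 37 °C in 5% CO2. Seeded near 50% density and treated 24 h later with compound in ethanol (0.1% final); controls got ethanol alone. Cells washed in cold PBS and extracted. Cer species, Sph and S1P measured by HPLC-MS/MS (C8 column, positive-ion MRM) against internal standards and calibration curves. Results given as pmol/nmol phospholipid phosphate, relative to ethanol controls.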

Assay [8] deals with MCF7. The assay is described as follows: Decrease in endogenous C24-ceramide level in human MCF7 cells at 10 uM after 24 hrs. Type of assay: functional. More on the design: scale not given: the % may be the effect or the level left. The procedure, abridged:
as §1

The subject of assay [9] is MCF7. Description: Decrease in endogenous C16-ceramide level in human MCF7 cells upto 5 uM after 24 hrs. The assay is classed as functional, cell-based. The procedure, abridged:
as §1

Assay [10] deals with MCF7. The assay is described as follows: Increase in endogenous C24:1-ceramide level in human MCF7 cells upto 5 uM after 24 hrs. Type of assay: functional, cell-based. The method, boiled down:
as §2

Assay [11] deals with MCF7. The assay is described as follows: Increase in endogenous ceramide level in human MCF7 cells at 10 to 50 uM after 24 hrs. Type of assay: functional, cell-based. The procedure, abridged: as §2
The subject of assay [12] is MCF7. The assay is described as follows: Decrease in endogenous sphingosine level in human MCF7 cells at 10-50 uM after 24 hrs. The assay is classed as functional, cell-based. The method, boiled down:
as §1

In assay [13] the test system is MCF7. The assay is described as follows: Decrease in endogenous sphingosine level in human MCF7 cells at 1 uM after 24 hrs. The assay is classed as functional. The method, boiled down:
as §1

Assay [14] has as its system MCF7. The assay is described as follows: Increase in endogenous C14-ceramide level in human MCF7 cells at 10 uM after 24 hrs. The assay is classed as functional. The procedure, abridged: as §1
Assay [15] deals with MCF7. The assay is described as follows: Decrease in endogenous C24:1-ceramide level in human MCF7 cells at 10 uM after 24 hrs. The assay is classed as functional. The procedure, abridged:
as §1

The test system of assay [16] is MCF7. The assay is described as follows: Decrease in endogenous sphingosine level in human MCF7 cells at 10 uM upto 24 hrs. Type of assay: functional, cell-based. The method, boiled down:
as §1

For assay [17], the system named is MCF7. The assay is described as follows: Increase in endogenous C16-ceramide level in human MCF7 cells at 10 uM after 24 hrs. The assay is classed as functional, cell-based. The procedure, abridged: as §1
For assay [18], the system named is MCF7. The assay is described as follows: Inhibition of acid ceramidase in human MCF7 cells assessed as enzyme degradation at 10 uM after 5 hrs. Type of assay: cell-based.
The subject of assay [19] is MCF7. Description: Increase in endogenous C14-ceramide level in human MCF7 cells at 10 uM upto 24 hrs. The assay is classed as functional, cell-based. The procedure, abridged: as §1
Assay [20] has as its system MCF7. The assay is described as follows: Inhibition of endogenous sphingosine level in human MCF7 cells at 10 uM after 2.5 hrs. The assay is classed as functional, cell-based. The method, boiled down: as §2
Assay [21] deals with MCF7. The assay is described as follows: Increase in endogenous C24-ceramide level in human MCF7 cells at 50 uM after 24 hrs. Type of assay: functional. The procedure, abridged:
as §2

Assay [22] concerns MCF7. The assay is described as follows: Increase in endogenous C18-ceramide level in human MCF7 cells at 10 uM after 2.5 hrs. Type of assay: functional. The method, boiled down: as §1
The test system of assay [23] is MCF7. Description: Increase in endogenous ceramide level in human MCF7 cells at 50 uM after 24 hrs. Type of assay: functional. The method, boiled down:
as §2

Assay [24] has as its system MCF7. The assay is described as follows: Increase in endogenous C24:1-ceramide level in human MCF7 cells at 50 uM after 24 hrs. Type of assay: functional. The method, boiled down: as §2
Assay [25] relates to MCF7. The assay is described as follows: Increase in endogenous ceramide level in human MCF7 cells at more than 5 uM after 24 hrs. The assay is classed as functional, cell-based. The procedure, abridged: as §2
The test system of assay [26] is MCF7. Description: Growth inhibition of human MCF7 cells after 48 hrs. Type of assay: functional, cell-based.
Assay [27] concerns MCF7. The assay is described as follows: Increase in endogenous C14-ceramide level in human MCF7 cells at 10 uM after 2.5 hrs. Type of assay: functional. The procedure, abridged:
as §1

Assay [28] has as its system MCF7. The assay is described as follows: Increase in endogenous C16-ceramide level in human MCF7 cells at 50 uM after 24 hrs. Type of assay: functional. The procedure, abridged:
as §1

Assay [29] relates to MCF7. Description: Increase in endogenous C16-ceramide level in human MCF7 cells at 10 uM after 1 to 2.5 hrs. The assay is classed as functional. The method, boiled down:
as §1

Assay [30] concerns MCF7. The assay is described as follows: Decrease in endogenous sphingosine level in human MCF7 cells at 50 uM after 24 hrs. The assay is classed as functional. More on the design: scale not given: the % may be the effect or the level left. The procedure, abridged:
as §1

In the case of `CCCCCCCCCCCCCC(=O)N[C@H](C)[C@@H](O)c1ccccc1`, the outcome with MCF7 [1], in the assay with MCF7 [3], in the assay on MCF7 [5], in the assay on MCF7 [6], with MCF7 [7] and in the assay with MCF7 [9] was Active. Also, the outcome in the assay on MCF7 [10] was Active. In addition, the Activity in the assay with MCF7 [2], in the assay on MCF7 [4] and in the assay with MCF7 [8] was 30% throughout.
Consider `CCCCCCCCCCCCCC(=O)N[C@@H](C)[C@@H](O)c1ccccc1`, for which the outcome with MCF7 [11] and in the assay on MCF7 [12] was inactive.
Turning to `CCCCCCCCCCCCCCN[C@H](CO)[C@H](O)c1ccc([N+](=O)[O-])cc1.Cl`, the outcome in the assay on MCF7 [13], in the assay on MCF7 [15], in the assay on MCF7 [16], in the assay on MCF7 [17], with MCF7 [8] and in the assay with MCF7 [18] was Active. In addition, in the assay with MCF7 [19], the result was Active. In addition, the Activity in the assay with MCF7 [14] worked out at 850%.
On to `CCCCCCCCCCCCCCN[C@H](C)[C@H](O)c1ccccc1`, for which the result in the assay on MCF7 [20] was Active.
As for `CCCCCCCCCCCCCC(=O)N[C@H](CO)[C@H](O)c1ccc([N+](=O)[O-])cc1`, the Activity is on record as 220% with MCF7 [21]; 300% with MCF7 [23]; 380% in the assay on MCF7 [24]; 80% with MCF7 [4]; 120% in the assay with MCF7 [27]; 340% with MCF7 [28]. Moreover, the figures for the Activity in the assay on MCF7 [8], in the assay with MCF7 [29] and in the assay with MCF7 [30] were 80%, 120% and 50%, respectively. Besides, the outcome in the assay with MCF7 [22], in the assay with MCF7 [25] and in the assay on MCF7 [26] was Active.

The values are drawn from ChEMBL document CHEMBL1143123, “Novel analogs of D-e-MAPP and B13. Part 2: signature effects on bioactive sphingolipids” (2008).
